# Active and inactive are the calls of the source. The rule behind the calls is not given here.
# Columns and labels:
# Format in all cases: functional, cell-based
# [1] = biological target: T1, Glucose-dependent insulinotropic receptor (Homo sapiens) (UniProt Q8TDV5); assay: Agonist activity at human GPR119 expressed in HEK293 cells assessed as cAMP accumulation after 60 mins relative to OEA
# T1 sequence (whole entry): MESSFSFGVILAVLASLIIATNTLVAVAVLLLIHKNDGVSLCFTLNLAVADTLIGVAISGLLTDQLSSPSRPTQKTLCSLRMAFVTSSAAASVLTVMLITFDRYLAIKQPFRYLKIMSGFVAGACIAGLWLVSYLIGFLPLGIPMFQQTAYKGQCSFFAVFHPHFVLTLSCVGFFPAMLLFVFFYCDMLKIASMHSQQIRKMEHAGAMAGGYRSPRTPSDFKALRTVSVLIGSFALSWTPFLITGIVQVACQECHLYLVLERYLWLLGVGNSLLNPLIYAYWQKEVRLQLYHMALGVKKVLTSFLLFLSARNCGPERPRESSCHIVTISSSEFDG
# Outline: (§1)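 HEK293 cells (4x10³/well) seeded, after 24h transiently transfected with human GPR119 expression plasmid via Lipofectamine/Plus; 24h later exposed to compounds in KRBH with 0.1% BSA and 500 μM IBMX, 60 min, 37 C. Lysed 10 min at room temperature (50 mM phosphate, 1 M KF, 1.25% Triton X-100, pH 7.0); cAMP read by HTRF. EC50 taken as concentration giving 50% of OEA cAMP stimulation; %max relative to OEA maximal effect.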
# [2] = biological target: T2, Glucose-dependent insulinotropic receptor (Homo sapiens, UniProt Q8TDV5); assay: Agonist activity at human GPR119 expressed in HEK293 cells assessed as cAMP accumulation after 60 mins; outline: as §1
# T2 sequence (Q8TDV5 whole entry): T1 sequence (whole entry)
# [3] = biological target: T1, Glucose-dependent insulinotropic receptor (Homo sapiens); assay: Agonist activity at human GPR119 expressed in HEK293 cells assessed as cAMP accumulation at 10 uM after 60 mins relative to OEA; outline: as §1
# [4] = biological target: T1, Glucose-dependent insulinotropic receptor (Homo sapiens); assay: Agonist activity at human GPR119 expressed in HEK293 cells assessed as cAMP accumulation at 10 uM after 60 mins
Emax [1],EC50 [2],Emax [3],Activity [4],SMILES
19.6%,> 10 µM,,,COc1cc2nc(OC3CCN(C(=O)OC(C)(C)C)CC3)nc(Nc3ccc(S(C)(=O)=O)cc3F)c2cc1OC
17.4%,> 10 µM,,,COc1cc2nc(Nc3ccc(S(C)(=O)=O)cc3)nc(OCC3CCN(C(=O)OC(C)(C)C)CC3)c2cc1OC
37.5%,> 10 µM,,,COc1cc2nc(Nc3ccc(S(C)(=O)=O)cc3)nc(N3CCC4CCC(C3)N4C(=O)OC(C)(C)C)c2cc1OC (racemic)
32.7%,> 10 µM,,,COc1cc2nc(N3CCC4CCC(C3)N4C(=O)OC(C)(C)C)nc(Nc3ccc(S(C)(=O)=O)cc3)c2cc1OC (racemic)
44.3%,> 10 µM,,,COc1cc2nc(N3CCC4CCC(C3)N4Cc3ccccc3)nc(Nc3ccc(S(C)(=O)=O)cc3F)c2cc1OC (racemic)
19.9%,> 10 µM,,,COc1cc2nc(NCC3CC4CCC(C3)N4C(=O)OC(C)(C)C)nc(Nc3ccc(S(C)(=O)=O)cc3)c2cc1OC (centres undefined)
19.7%,> 10 µM,,,COc1cc2nc(Nc3ccc(S(C)(=O)=O)cc3F)nc(OC3CCN(C(=O)OC(C)(C)C)CC3)c2cc1OC
15.1%,> 10 µM,,,COc1cc2nc(Nc3ccc(S(C)(=O)=O)cc3)nc(NCC3CC4CCC(C3)N4C(=O)OC(C)(C)C)c2cc1OC (centres undefined)
21.3%,> 10 µM,,,COc1cc2nc(Nc3ccc(S(C)(=O)=O)cc3F)nc(OCC3CCN(C(=O)OC(C)(C)C)CC3)c2cc1OC
23.4%,> 10 µM,,,COc1cc2nc(N3CCC4CCC(C3)N4Cc3ccccc3)nc(Nc3ccc(S(C)(=O)=O)cc3)c2cc1OC (racemic)
,,inactive,inactive,COc1cc2nc(OCC3CCN(C(=O)OC(C)(C)C)CC3)nc(Nc3ccc(S(C)(=O)=O)cc3)c2cc1OC
53.7%,1 µM,,,COc1cc2nc(NCC3CC4CCC(C3)N4C(=O)OC(C)(C)C)nc(Nc3ccc(S(C)(=O)=O)cc3F)c2cc1OC (centres undefined)
20.6%,> 10 µM,,,COc1cc2nc(Nc3ccc(S(C)(=O)=O)cc3)nc(OC3CCN(C(=O)OC(C)(C)C)CC3)c2cc1OC
56.9%,1 µM,,,COc1cc2nc(N3CCC4CCC(C3)N4C(=O)OC(C)(C)C)nc(Nc3ccc(S(C)(=O)=O)cc3F)c2cc1OC (racemic)
,2.2 µM,,,CCCCCCCC/C=C\CCCCCCCC(=O)NCCO [OLEOYLETHANOLAMIDE]
46.2%,1 µM,,,COc1cc2nc(NC3CC4CCC(C3)N4C(=O)OC(C)(C)C)nc(Nc3ccc(S(C)(=O)=O)cc3F)c2cc1OC (centres undefined)
17.9%,> 10 µM,,,COc1cc2nc(OC3CCN(C(=O)OC(C)(C)C)CC3)nc(Nc3ccc(S(C)(=O)=O)cc3)c2cc1OC
17%,> 10 µM,,,COc1cc2nc(Nc3ccc(S(C)(=O)=O)cc3)nc(NC3CC4CCC(C3)N4C(=O)OC(C)(C)C)c2cc1OC (centres undefined)
32.8%,> 10 µM,,,COc1cc2nc(Nc3ccc(S(C)(=O)=O)cc3)nc(N3CCC4CCC(C3)N4Cc3ccccc3)c2cc1OC (racemic)
33.2%,> 10 µM,,,COc1cc2nc(OCC3CCN(C(=O)OC(C)(C)C)CC3)nc(Nc3ccc(S(C)(=O)=O)cc3F)c2cc1OC

# From ChEMBL document CHEMBL2331248, “Synthesis and biological evaluation of novel 2,4-disubstituted quinazoline analogues as GPR119 agonists” (Bioorg Med Chem, 2013)
